{"data": "Experimental data pooled from the literature", "PBRM1 bromodomain": "Protein polybromo-1, bromodomain (PBRM1, Homo sapiens, UniProt Q86U86)", "PBRM1 BD2": "Protein polybromo-1, BD2 (PBRM1, Homo sapiens, UniProt Q86U86)", "ALDH2": "Aldehyde dehydrogenase, mitochondrial (ALDH2, Homo sapiens, UniProt P05091)", "BRD2 BD1": "Bromodomain-containing protein 2, BD1 (BRD2, Homo sapiens, UniProt P25440)", "ERBB3": "Receptor tyrosine-protein kinase erbB-3 (ERBB3, Homo sapiens, UniProt P21860)", "note": "Each line is one published result; the experiments were not run side by side."}
{"Compound": "CC(C)(C)c1ccc(NC(c2ccccc2)c2ccc3ccccc3c2O)cc1 (stereo not shown)", "target": "CAAX prenyl protease 2 (Homo sapiens, UniProt Q9Y256)", "test": "enzyme activity, inhibitor", "conditions": "10 µM", "endpoint": "remaining activity", "value": "< 40%"}
{"Compound": "CCC(/C=C1\\CCCn2c1nc(=O)c1c(Cl)cccc12)CC", "target": "PBRM1 bromodomain", "test": "thermal stability, DSF", "conditions": "100 µM", "endpoint": "ΔTm", "value": "5.82 °C"}
{"Compound": "CCCOc1ccc(OC)c(F)c1C(=O)c1ccc(C(=O)N[C@@H]2CNC[C@H]2NC(=O)c2ccc3[nH]ncc3c2)cc1", "target": "Serine/threonine-protein kinase N2 (PKN2, Homo sapiens, UniProt Q16513)", "test": "enzyme activity, inhibitor", "conditions": "0.5 µM", "endpoint": "remaining activity", "value": "14%"}
{"Compound": "C[S+]([O-])c1ccc(-c2nc(-c3ccncc3)c(-c3ccc(F)cc3)[nH]2)cc1 (stereo not shown)", "target": "PBRM1 bromodomain", "test": "thermal stability, DSF", "conditions": "10 µM", "endpoint": "ΔTm", "value": "1.33 °C"}
{"Compound": "CCC(/C=C1\\CCn2c1nc(=O)c1cc(Cl)ccc12)CC", "target": "PBRM1 BD2", "test": "thermal stability, DSF", "conditions": "100 µM", "endpoint": "ΔTm", "value": "0.47 °C"}
{"Compound": "O=[N+]([O-])OCC(CO[N+](=O)[O-])O[N+](=O)[O-]", "target": "ALDH2", "test": "enzyme activity, substrate", "endpoint": "Km", "value": "~20 µM"}
{"Compound": "Cc1cc2c(cc1N1C(=O)c3cccc4c(Cl)ccc(c34)C1=O)n(C)c(=O)n2C", "target": "Bromodomain-containing protein 2, BD2 (BRD2, Homo sapiens, UniProt P25440)", "test": "thermal stability, DSF", "conditions": "10 µM", "endpoint": "ΔTm", "value": "0.4 °C"}
{"Compound": "CCC/C=C1\\CCn2c1nc(=O)c1c(Cl)cccc12", "target": "PBRM1 bromodomain", "test": "thermal stability, DSF", "conditions": "100 µM", "endpoint": "ΔTm", "value": "11 °C"}
{"Compound": "Cc1cnc(Nc2ccc(OCCN3CCCC3)cc2)nc1Nc1cccc(S(=O)(=O)NC(C)(C)C)c1", "target": "BRD2 BD1", "test": "thermal stability, DSF", "conditions": "10 µM", "endpoint": "ΔTm", "value": "2.4 °C"}
{"Compound": "CN(C)/C=C1\\CCCn2c1nc(=O)c1c(Cl)cccc12", "target": "PBRM1 BD2", "test": "thermal stability, DSF", "conditions": "100 µM", "endpoint": "ΔTm", "value": "1.44 °C"}
{"Compound": "Oc1ccc(-c2nc(-c3ccncc3)c(-c3ccc(F)cc3)[nH]2)cc1", "target": "Protein polybromo-1, BD1 (PBRM1, Homo sapiens, UniProt Q86U86)", "test": "thermal stability, DSF", "conditions": "10 µM", "endpoint": "ΔTm", "value": "0 °C"}
{"Compound": "NS(=O)(=O)c1ccc(Nc2nc(-c3ccc(F)cc3)c3ccccc3n2)cc1", "target": "BRD2 BD1", "test": "binding, competition with immobilised ligand", "conditions": "1 µM", "endpoint": "remaining binding", "value": "4%"}
{"Compound": "Cc1oc2cc3oc(=O)c(C)c(C)c3cc2c1C", "target": "ALDH2", "test": "enzyme activity, inhibitor, absorbance", "conditions": "10 µM", "endpoint": "remaining activity", "value": "20.7%"}
{"Compound": "CN(C)C1CCN(CC#Cc2nn(C3CCCC3)c3nc(NCc4ccccc4)ncc23)C1 (stereo not shown)", "target": "Tyrosine-protein kinase JAK1 (JAK1, Homo sapiens, UniProt P23458)", "test": "enzyme activity, inhibitor, FRET", "conditions": "1 µM", "endpoint": "inhibition", "value": "0%"}
{"Compound": "CC(C)(C)C/C=C1\\CCn2c1nc(=O)c1c(Cl)cccc12", "target": "PBRM1 bromodomain", "test": "thermal stability, DSF", "conditions": "100 µM", "endpoint": "ΔTm", "value": "7.06 °C"}
{"Compound": "CCCN1CCCn2c1nc1c2c(=O)n(C)c(=O)n1C", "target": "Adenosine receptor A2b (ADORA2B, Homo sapiens, UniProt P29275)", "test": "ligand displacement, radioligand", "conditions": "10 µM, cell membranes", "endpoint": "inhibition", "value": "1%"}
{"Compound": "Nc1ncnc2occ(-c3ccc(NC(=O)Nc4cc(C(F)(F)F)ccc4F)cc3)c12", "target": "ERBB3", "test": "cell-free assay, inhibitor", "conditions": "20 µM", "endpoint": "remaining signal", "value": "73%"}
{"Compound": "CCC(/C=C1\\CCn2c1nc(=O)c1c(Cl)cccc12)CC", "target": "PBRM1 bromodomain", "test": "thermal stability, DSF", "conditions": "100 µM", "endpoint": "ΔTm", "value": "10.3 °C"}
{"Compound": "COc1cc(NC(C)=O)c(Cl)cc1C(=O)Nc1nccs1", "target": "Muscarinic acetylcholine receptor M1 (CHRM1, Homo sapiens, UniProt P11229)", "test": "cell-free assay", "conditions": "10 µM", "endpoint": "inhibition", "value": "2.6%"}
{"Compound": "Cc1ccc(C(=O)Nc2ccc(CN3CCN(C)CC3)c(C(F)(F)F)c2)cc1C#Cc1cnc2cccnn12", "target": "ERBB3", "test": "enzyme activity, inhibitor", "conditions": "23.5 nM", "endpoint": "remaining activity", "value": "82%"}
{"Compound": "CCC(/C=C1\\CCn2c1nc(=O)c1ccc(O)cc12)CC", "target": "PBRM1 BD2", "test": "thermal stability, DSF", "conditions": "100 µM", "endpoint": "ΔTm", "value": "3.49 °C"}
{"Compound": "Cc1ccc(NC(=O)c2ccc(C)c(C(F)(F)F)c2)cc1C#Cc1nn(C2CCC(O)CC2)c2ncnc(N)c12 (stereo not shown)", "target": "Tyrosine-protein kinase ABL1 (Abl1, Mus musculus, UniProt P00520)", "test": "cell-free assay", "conditions": "10 µM", "endpoint": "remaining signal", "value": "-2%"}
